High-throughput results from PubChem.
STAT1 activator: STAT1 signaling activation; activation (% of control), % at 5.5 µM; NIH 3T3 STAT1-luciferase reporter, IFN-gamma, luminescence; 100% = IFN-gamma alone, no compound; 200,000 tested, 2.6% active;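 active = activation above the screen-wide mean activation plus 3 SD, cut at about 130% in these data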
HSV replic up: increases HSV replication in cells; maximum fold increase; HSV replication augmentation in cells, fold increase; 220,000 tested, 0.005% active; in the data active = maximum fold increase above about 1.5; inconclusive = no clear call, values can overlap the other calls; tested in PC3 cells
STAT3 blocker: STAT3 signaling inhibition; U3A cells, IL-6 STAT3-luciferase reporter, luminescence; host cell line lacks STAT1; 190,000 tested, 0.89% active; inhibition, % at 5.5 µM;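 active = inhibition above the mean inhibition across all screened compounds plus 3 SD, cut at about 44% in these data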
STAT3 activator: STAT3 signaling activation; U3A cells, IL-6 STAT3-luciferase reporter, luminescence; 100% = signal with IL-6 EC80 alone; activation (% of control), % at 5.6 µM; 190,000 tested, 0.91% active; AID 871;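 active = activation above the screen-wide mean of compound activation plus 3 SD, cut at about 130% in these data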
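System – human U3A cells carrying STAT3-luciferase construct · Probe or stimulus – Interleukin-6, 33 ng/mL · Schedule – compound 1 h, then IL-6 6 h at 37 °C · Signal – luminescence from STAT3-driven luciferase reporter · Evaluation – percent of IL-6-only median luminescence · Benchmarks – IL-6-only high control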
STAT1 inh: reduces IFN-gamma driven STAT1 reporter signal | 200,000 tested, 0.35% active | inhibition, % at 5.5 µM | NIH 3T3 STAT1-luciferase reporter, luminescence;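 active = inhibition above a set limit, the mean inhibition across all tested compounds plus 3 SD, cut at about 34% in these data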
KCC2 mod: KCC2 (human) Cl- transport modulation; KCC2 cells, thallium flux FluoZin-2 fluorescence; AID 1456; 190,000 tested, 2.2% active; B-score of Tl+ flux slope (higher = more flux/activation; lower = inhibition) at 10 µM;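 active = thallium flux slope and its plate-corrected score both differing from the plate sample mean at a set confidence after two filtering rounds, in either direction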;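 note: slope of fluorescence scaled to starting intensity during 10 to 20 s after thallium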
KCC2 secondary: KCC2 (human) modulation, secondary assay; shares compounds with KCC2 mod; HEK293-KCC2, thallium flux, FluoZin2 fluorescence; active compounds read high; normalised thallium flux (F/F0 slope) at 10 µM; 3,700 tested, 15% active; AID 1713;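 active = thallium flux slope above the same plate's solvent-only control mean plus 3 SD; inconclusive = the two replicate wells disagree; inactive = no significant difference from solvent-only control wells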
KCC2 bumet counter: bumetanide-insensitive thallium flux in KCC2 cells with ouabain, counter-screen | shares compounds with KCC2 mod | HEK293-KCC2 + bumetanide/ouabain, thallium flux FluoZin2; active compounds read high | normalized thallium flux at 10 µM | 3,700 tested, 49% active;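 active = thallium entry rate above the same plate's blocked-transporter control wells by more than 3 SD; inconclusive = the two repeat wells disagree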;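 note: raw slope of fluorescence over initial fluorescence between 10 and 20 s after thallium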
KCC2 secondary2: confirmation of human KCC2 transport modulators. shares compounds with KCC2 mod. HEK293-KCC2, thallium flux FluoZin2 fluorescence; actives lie on both sides; F/F0 rise rate, 10–20 s post-thallium. normalized thallium flux at 10 µM. 3,700 tested, 23% active. AID 1715;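 active = thallium flux slope more than 3 SD above or below the plate's solvent-only control mean, mostly below; inconclusive = the two repeat wells disagreed; inactive = no significant shift from solvent-only controls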
HEK counter1: acts in parental HEK cells, KCC2 counter-screen; AID 1716; HEK293 parental cells, thallium flux FluoZin2, ouabain; baseline-ratio fluorescence slope, 10–20 s after thallium; 3,700 tested, 46% active; shares compounds with KCC2 mod; thallium flux rate (normalised fluorescence) at 10 µM;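 active = thallium flux rate significantly above the same plate's solvent-only control wells, beyond their mean plus 3 SD; inconclusive = the two replicate wells gave conflicting results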
KCC2 retest ouab: confirmation of human KCC2 modulators with ouabain; shares compounds with KCC2 mod; HEK293-KCC2, thallium flux FluoZin2 fluorescence; bidirectional: low = inhibitor, high = activator; raw Tl+ flux slope (below DMSO = inhibition, above = activation) at 10 µM; 3,700 tested, 48% active; AID 1717;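 active = thallium flux slope beyond 3 SD from same-plate DMSO control mean in most replicates, usually higher, sometimes lower; inconclusive = repeat tests gave conflicting results; inactive = no significant difference from controls in most replicates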;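 note: slope of initial-normalized fluorescence between seconds 10 and 20 after thallium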
HEK counter2: acts in parental HEK cells, second KCC2 counter-screen | shares compounds with KCC2 mod | HEK293 parental, thallium flux FluoZin-2 fluorescence slope | thallium flux slope at 10 µM | 3,700 tested, 33% active | AID 1718;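 active = thallium flux slope above the same plate's solvent-control mean plus 3 SD in both duplicate wells; inconclusive = duplicate wells that disagreed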;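 note: run without ouabain in cells lacking the KCC2 cotransporter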
Hits are given with their value; 0 = inactive; ? = inconclusive; - = no result shown. A selection: hits, their analogues and other compounds. The true share with any hit is near 5.5%.

SMILES	STAT1 activator	HSV replic up	STAT3 blocker	STAT3 activator	STAT1 inh	KCC2 mod	KCC2 secondary	KCC2 bumet counter	KCC2 secondary2	HEK counter1	KCC2 retest ouab	HEK counter2
CC(C)[C@H](NC(=O)[C@@H]1Cc2ccccc2CN1C(=O)OC(C)(C)C)C(=O)NCC1CCC(C(=O)O)CC1 (some centres undefined)	-	0	-	-	-	0	-	-	-	-	-	-
COc1cccc(NC2=C(Cl)C(=O)OC2OC(=O)c2ccco2)c1 (centres undefined)	0	0	0	0	0	0	-	-	-	-	-	-
Cc1ccc(C(=O)N2CCCCC2C(=O)O)o1 (centres undefined)	0	0	0	0	0	0	-	-	-	-	-	-
Cc1cc(-c2n[nH]c(=S)n2/N=C/C(Cl)=C/c2ccccc2)n[nH]1	0	0	0	0	0	4.9	0	0.013	0	?	0	0
Cc1ccccc1NC(=O)COC(=O)CCc1ccccc1	0	0	0	0	0	0	-	-	-	-	-	-
CCCn1c(SCC(=O)c2c(C)[nH]c(C)c2C(=O)OCC)nc2ccccc21	0	0	0	0	0	0	-	-	-	-	-	-
COc1ccc(S(=O)(=O)N2CCOCC2)cc1NC(=O)CSc1n[nH]c(C(C)C)n1	0	0	0	0	0	0	-	-	-	-	-	-
CCCCN(Cc1cc2ccccc2[nH]c1=O)C(=O)c1ccccn1	0	0	0	0	0	0	-	-	-	-	-	-
O=C(/C=C/c1cccc([N+](=O)[O-])c1)N1CCN(Cc2ccc3c(c2)OCO3)CC1	0	0	0	0	0	0	-	-	-	-	-	-
COc1cccc(-c2nc3sc4c(c3c(=O)[nH]2)CCCCC4)c1	0	0	0	0	0	0	-	-	-	-	-	-
Cc1nn(-c2ccccc2)c2c1C(c1ccccc1)C(C#N)=C(N)O2 (centres undefined)	0	0	0	0	0	0	-	-	-	-	-	-
O=C(Nc1ccc(Cl)cc1)N1CCC(CO)(Cc2ccccc2)CC1	0	0	0	0	0	-3.2	0	?	0	0	?	0
O=C(CSc1nnc(CNc2ccccc2)o1)N1CCCc2ccccc21	0	-	0	0	0	-4.9	0	0	0.024	0	0	0
S=c1[nH]nc(-c2ccccc2)n1/N=C/c1ccc(-c2ccccc2Cl)o1	0	0	0	0	0	6.79	0	0.0135	?	0.0196	0.0269	0.0182
S=c1[nH]nc(-c2ccncc2)n1/N=C/C=C/c1ccco1	0	0	0	0	0	0	-	-	-	-	-	-
COc1cc2c(cc1OC)C(c1cccs1)CC(=O)N2 (centres undefined)	0	0	0	0	0	-	0	0	0	0	0	0
Cc1ccc(S(=O)(=O)NC(=S)NC2CCCCC2)cc1	0	0	0	0	0	13	0.016	0.032	0	?	0.034	0
Cc1c(Cl)c([N+](=O)[O-])nn1CCCC(=O)N1CCN(c2ccccc2)CC1	0	0	0	0	0	-2.7	0	?	0	0	0	?
Cc1nc(=S)c2ccccc2[nH]1	0	0	0	0	0	-	-	-	-	-	-	-
O=C(COC(=O)c1cc(S(=O)(=O)N2CCOCC2)ccc1O)NCC1CCCO1 (centres undefined)	0	0	0	0	0	-	0	0	0	0	0	0
Cc1c(N)cc[n+](CC(=O)c2ccccc2)c1C	0	0	0	0	0	0	-	-	-	-	-	-
CS(=O)(=O)N(CC(=O)N/N=C/c1cccs1)c1cccc(Cl)c1Cl	0	0	0	0	0	0	-	-	-	-	-	-
CCN(CC)CCCNC(=O)c1cc(-c2ccc(Cl)c(Cl)c2)on1	0	0	0	0	0	0	-	-	-	-	-	-
CCOC(=O)N1CCN(C(=S)NC(=O)c2ccnn2C)CC1	0	0	0	0	0	0	-	-	-	-	-	-
O=C(c1cc(COc2ccc3ncccc3c2)on1)N1CCCC(O)C1 (centres undefined)	0	0	0	0	0	-	-	-	-	-	-	-
SMILES	STAT1 activator	HSV replic up	STAT3 blocker	STAT3 activator	STAT1 inh	KCC2 mod	KCC2 secondary	KCC2 bumet counter	KCC2 secondary2	HEK counter1	KCC2 retest ouab	HEK counter2
Cc1sc2ncnc(SCC(=O)NC(=O)c3cccn3C)c2c1C	0	0	0	0	0	59	0.039	0.13	0.045	0.072	0.072	0.029
O=C(NCCCc1ccccc1)c1cc([N+](=O)[O-])ccc1Cl	0	0	0	0	0	-7.5	?	0	0.0204	?	0.0123	0
Cc1ccc(/C=N/n2c(-c3ccco3)n[nH]c2=S)cc1	-	0	-	-	-	15	0	0.028	0	0.019	0.031	0.017
CSc1nc2c(cnn2-c2ccccc2)c(=O)n1N	0	0	0	0	0	0	-	-	-	-	-	-
CCc1ccc(NC(=S)NC(=O)c2c(-c3ccccc3Cl)noc2C)cc1	-	0	-	-	-	16	0	0.027	0.04	0.028	0.032	0.017
CC(C)Cn1c(=S)[nH]c2cc(Cl)ccc21	0	0	0	0	0	92.2	?	0.0972	?	0.0834	0.078	0.0633
Cc1ccccc1NS(=O)(=O)c1ccc2[nH]c(=O)[nH]c2c1	0	0	0	0	0	0	-	-	-	-	-	-
O=C(CCc1nnc(COc2ccccc2)o1)NCc1ccccc1C(F)(F)F	0	0	0	0	0	-3.2	0	0	0	0	0.017	0
O=C(Cn1nc(C(F)(F)F)c2c1CCCC2)N1CCOCC1	0	0	0	0	0	0	-	-	-	-	-	-
Cc1nn(C)c(C)c1S(=O)(=O)N(CC(=O)N1CCc2ccccc2C1)c1ccc(C(C)C)cc1	0	0	0	0	0	-	?	0	0.025	?	0.014	0
Cc1nn(-c2cc(C(F)(F)F)ccc2Cl)c2nc(C(Cl)(Cl)Cl)[nH]c(=O)c12	-	0	-	-	-	50.3	0	0.061	0.0483	0.0356	0.0483	0.0343
CC(OC(=O)c1cc2sccc2n1C)C(=O)NCCc1ccccc1 (centres undefined)	0	0	0	0	0	-5.6	0	?	?	0	0.014	0
CC(OC(=O)C1=Cc2ccccc2OC1)C(=O)NC(C)(C)C (centres undefined)	0	0	0	0	0	0	-	-	-	-	-	-
O=C(Nc1nc(-c2nc3ccccc3s2)cs1)c1ccco1	0	0	0	0	0	0	-	-	-	-	-	-
